# Calls of active or inactive are those of the source. No cut-off for these calls is given here.
# Legend:
# Mythimna separata [1] = experiment: Insecticidal activity against Mythimna separata (Oriental armyworm) fourth-instar larvae infected Zea mays leaves assessed as larvicidal activity at 200 mg/L measured 2 days post dose; type: functional
# Method in brief: (§1)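 Foliar application test: individual corn (Tangyu 10) leaves were placed on moistened filter paper in Petri dishes.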
# Mythimna separata [2] = experiment: Insecticidal activity against Mythimna separata (Oriental armyworm) fourth-instar larvae infected Zea mays leaves assessed as larvicidal activity at 100 mg/L measured 2 days post dose; type: functional; method in brief: as §1
# Culex pipiens pallens [3] = experiment: Insecticidal activity against Culex pipiens pallens (mosquito) fourth-instar larvae assessed as larvicidal activity at 2 mg/L measured 3 days post dose; type: functional
# Method in brief: (§2)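 Mosquito larvicidal test: compounds were dissolved in acetone and diluted with distilled water to the test concentrations.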
# Mythimna separata [4] = experiment: Insecticidal activity against Mythimna separata (Oriental armyworm) fourth-instar larvae infected Zea mays leaves assessed as larvicidal activity at 10 mg/L measured 2 days post dose; type: functional; method in brief: as §1
# Mythimna separata [5] = experiment: Insecticidal activity against Mythimna separata (Oriental armyworm) fourth-instar larvae infected Zea mays leaves assessed as larvicidal activity at 5 mg/L measured 2 days post dose; type: functional; method in brief: as §1
# Mythimna separata [6] = experiment: Insecticidal activity against Mythimna separata (Oriental armyworm) fourth-instar larvae infected Zea mays leaves assessed as larvicidal activity at 20 mg/L measured 2 days post dose; type: functional; method in brief: as §1
# Mythimna separata [7] = experiment: Insecticidal activity against Mythimna separata (Oriental armyworm) fourth-instar larvae infected Zea mays leaves assessed as larvicidal activity at 50 mg/L measured 2 days post dose; type: functional; method in brief: as §1
# Plutella xylostella [8] = experiment: Insecticidal activity against Plutella xylostella (diamondback moth) s-instar larvae infected in fresh cabbage leaves assessed as larvicidal activity at 0.001 mg/L measured 2 days post dose; type: functional
# Method in brief: (§3)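 Leaf-dip (spray) test: a 200 mg/L stock in DMF was diluted with distilled water. Cabbage leaf disks (6 × 2 cm) were sprayed for 3 s, dried, and placed individually in glass tubes. Each disk received 30 second-instar larvae. Mortality was scored at 2 days; triplicate.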
# Plutella xylostella [9] = experiment: Insecticidal activity against Plutella xylostella (diamondback moth) s-instar larvae infected in fresh cabbage leaves assessed as larvicidal activity at 20 mg/L measured 2 days post dose; type: functional; method in brief: as §3
# Plutella xylostella [10] = experiment: Insecticidal activity against Plutella xylostella (diamondback moth) s-instar larvae infected in fresh cabbage leaves assessed as larvicidal activity at 0.01 mg/L measured 2 days post dose; type: functional; method in brief: as §3
# Plutella xylostella [11] = experiment: Insecticidal activity against Plutella xylostella (diamondback moth) s-instar larvae infected in fresh cabbage leaves assessed as larvicidal activity measured 2 days post dose; type: functional; conditions: 48 h; method in brief: as §3
# Plutella xylostella [12] = experiment: Insecticidal activity against Plutella xylostella (diamondback moth) s-instar larvae infected in fresh cabbage leaves assessed as larvicidal activity at 1 mg/L measured 2 days post dose; type: functional; method in brief: as §3
# Plutella xylostella [13] = experiment: Insecticidal activity against Plutella xylostella (diamondback moth) s-instar larvae infected in fresh cabbage leaves assessed as larvicidal activity at 0.1 mg/L measured 2 days post dose; type: functional; method in brief: as §3
# Culex pipiens pallens [14] = experiment: Insecticidal activity against Culex pipiens pallens (mosquito) fourth-instar larvae assessed as larvicidal activity at 1 mg/L measured 3 days post dose; type: functional; method in brief: as §2
# Culex pipiens pallens [15] = experiment: Insecticidal activity against Culex pipiens pallens (mosquito) fourth-instar larvae assessed as larvicidal activity at 0.5 mg/L measured 3 days post dose; type: functional; method in brief: as §2
# [16] = biological target: Voltage-dependent L-type calcium channel, putative (Pediculus humanus subsp. corporis) (UniProt E0VY79); experiment: Inhibition of voltage-dependent L-type calcium channel in Spodoptera exigua neurons assessed as change in […] calcium level at 1000 mg/L measured 10 min post dose by calcium-imaging technique
# Method in brief: (§4)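 S. exigua neurons were rinsed in physiological saline (pH 6.9). They were dye-loaded in the dark at 28 °C, either with 10 μM fluo-3-AM for 45 min in standard saline or with 5 μM fluo-5N for 5 h in EGTA Ca-free saline, then rinsed twice. [Ca²⁺]i was imaged on an inverted fluorescence microscope (40× oil, 488/530 nm) over 10 min. F/F₀ is relative to resting baseline; ≥6 repeats; mean ± SD.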
# [17] = biological target: Voltage-dependent L-type calcium channel, putative (Pediculus humanus subsp. corporis) (UniProt E0VY79); experiment: Inhibition of voltage-dependent L-type calcium channel in Spodoptera exigua neurons assessed as increase in intracellular calcium level at 1000 mg/L measured 10 min post dose by calcium-imaging technique; type: cell-based; method in brief: as §4
# [18] = biological target: Voltage-dependent L-type calcium channel, putative (Pediculus humanus subsp. corporis) (UniProt E0VY79); experiment: Inhibition of voltage-dependent L-type calcium channel in Spodoptera exigua neurons assessed as peak intracellular calcium level at 1000 mg/L measured 10 min post dose by calcium-imaging technique relative to initial untreated control; type: cell-based; set-up: scale not given: the % may be the effect or the level left; method in brief: as §4
# Voltage-dependent L-type calcium channel, putative (Pediculus humanus subsp. corporis), sequence (E0VY79 as listed by the source): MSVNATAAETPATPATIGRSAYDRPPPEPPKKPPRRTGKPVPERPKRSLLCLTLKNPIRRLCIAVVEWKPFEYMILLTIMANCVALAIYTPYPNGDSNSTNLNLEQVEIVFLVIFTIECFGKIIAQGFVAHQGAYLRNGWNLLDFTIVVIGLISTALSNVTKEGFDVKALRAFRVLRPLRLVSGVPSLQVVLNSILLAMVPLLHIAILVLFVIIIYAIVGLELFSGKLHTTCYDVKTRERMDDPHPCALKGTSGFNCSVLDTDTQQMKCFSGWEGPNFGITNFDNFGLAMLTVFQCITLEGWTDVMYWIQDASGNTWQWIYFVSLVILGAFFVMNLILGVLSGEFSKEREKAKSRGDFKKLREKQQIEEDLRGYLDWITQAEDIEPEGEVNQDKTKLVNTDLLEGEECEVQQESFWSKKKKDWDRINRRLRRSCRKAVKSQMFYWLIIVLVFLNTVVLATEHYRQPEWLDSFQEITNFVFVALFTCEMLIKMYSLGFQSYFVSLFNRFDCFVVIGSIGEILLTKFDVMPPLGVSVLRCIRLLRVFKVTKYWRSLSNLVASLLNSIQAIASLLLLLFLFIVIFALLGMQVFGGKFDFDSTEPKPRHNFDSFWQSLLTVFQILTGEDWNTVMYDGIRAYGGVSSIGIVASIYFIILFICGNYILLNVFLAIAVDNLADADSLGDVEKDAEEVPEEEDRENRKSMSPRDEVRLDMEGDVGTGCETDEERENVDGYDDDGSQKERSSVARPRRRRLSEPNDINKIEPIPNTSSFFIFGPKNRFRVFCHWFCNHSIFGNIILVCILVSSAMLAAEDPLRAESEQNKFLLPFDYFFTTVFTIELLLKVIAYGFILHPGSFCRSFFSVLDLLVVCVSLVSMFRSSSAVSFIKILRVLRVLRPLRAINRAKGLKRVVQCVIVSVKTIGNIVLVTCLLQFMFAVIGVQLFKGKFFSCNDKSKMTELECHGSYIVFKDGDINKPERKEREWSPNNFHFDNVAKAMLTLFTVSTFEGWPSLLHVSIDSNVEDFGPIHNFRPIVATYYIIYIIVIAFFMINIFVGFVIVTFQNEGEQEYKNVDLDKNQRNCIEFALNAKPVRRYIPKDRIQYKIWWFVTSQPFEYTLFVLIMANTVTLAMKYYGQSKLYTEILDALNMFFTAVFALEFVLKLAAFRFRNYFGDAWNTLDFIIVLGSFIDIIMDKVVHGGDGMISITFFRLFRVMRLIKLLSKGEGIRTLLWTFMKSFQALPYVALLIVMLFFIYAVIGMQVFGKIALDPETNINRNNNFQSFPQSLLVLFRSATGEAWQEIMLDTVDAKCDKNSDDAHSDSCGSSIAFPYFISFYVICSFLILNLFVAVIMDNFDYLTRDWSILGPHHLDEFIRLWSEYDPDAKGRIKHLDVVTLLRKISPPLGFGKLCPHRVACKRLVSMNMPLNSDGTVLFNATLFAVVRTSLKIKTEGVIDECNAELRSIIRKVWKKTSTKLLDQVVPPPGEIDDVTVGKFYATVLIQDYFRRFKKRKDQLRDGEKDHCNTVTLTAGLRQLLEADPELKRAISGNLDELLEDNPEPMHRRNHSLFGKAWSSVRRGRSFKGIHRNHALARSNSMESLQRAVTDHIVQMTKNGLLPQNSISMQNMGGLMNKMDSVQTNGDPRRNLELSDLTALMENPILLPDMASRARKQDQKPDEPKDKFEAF
smiles,measurement,setting,value
Cc1cccc(C(=O)NCCC(C)C)c1NC(=S)NC(=O)c1cc(Br)nn1-c1ncccc1Cl,Activity,Mythimna separata [1],100%
same,Activity,Mythimna separata [2],30%
same,Activity,Culex pipiens pallens [3],20%
Cc1cc(Cl)cc(C(=O)NC(C)C)c1NC(=O)NC(=O)c1cc(C(F)(F)F)nn1-c1ncccc1Cl,Activity,Mythimna separata [1],70%
Cc1cccc(C(=O)NC(C)C)c1NC(=S)NC(=O)c1cc(Cl)nn1-c1ncccc1Cl,Activity,Mythimna separata [1],100%
same,Activity,Mythimna separata [4],100%
same,Activity,Mythimna separata [5],0%
same,Activity,Mythimna separata [6],100%
same,Activity,Mythimna separata [7],100%
same,Activity,Mythimna separata [2],100%
same,Activity,Culex pipiens pallens [3],20%
Cc1cc(Cl)cc(C(=O)NC(C)(C)C)c1NC(=O)NC(=O)c1cc(C(F)(F)F)nn1-c1ncccc1Cl,Activity,Mythimna separata [1],60%
Cc1cc(Br)cc(C(=O)NCc2ccccc2)c1NC(=S)NC(=O)c1cc(C(F)(F)F)nn1-c1ncccc1Cl,Activity,Plutella xylostella [8],57%
same,Activity,Mythimna separata [1],100%
same,Activity,Mythimna separata [4],0%
same,Activity,Plutella xylostella [9],100%
same,Activity,Mythimna separata [6],100%
same,Activity,Plutella xylostella [10],100%
same,Activity,Mythimna separata [7],100%
same,LC50,Plutella xylostella [11],0.65 ng/mL
same,Activity,Plutella xylostella [12],100%
same,Activity,Mythimna separata [2],100%
same,Activity,Plutella xylostella [13],100%
Cc1cc(Br)cc(C(=O)NC(C)C)c1NC(=S)NC(=O)c1cc(Br)nn1-c1ncccc1Cl,Activity,Mythimna separata [1],100%
same,Activity,Mythimna separata [4],100%
same,Activity,Mythimna separata [5],0%
same,Activity,Mythimna separata [6],100%
same,Activity,Culex pipiens pallens [14],70%
same,Activity,Mythimna separata [7],100%
same,Activity,Mythimna separata [2],100%
same,Activity,Culex pipiens pallens [15],30%
same,Activity,Culex pipiens pallens [3],90%
Cc1cc(Cl)cc(C(=O)NC2CC2)c1NC(=O)NC(=O)c1cc(C(F)(F)F)nn1-c1ncccc1Cl,Activity,Mythimna separata [1],20%
CNC(=O)c1cc(Cl)cc(C)c1NC(=S)NC(=O)c1cc(Cl)nn1-c1ncccc1Cl,Activity,Mythimna separata [1],100%
same,Activity,Mythimna separata [4],40%
same,Activity,Mythimna separata [6],100%
same,Activity,Culex pipiens pallens [14],30%
same,Activity,Mythimna separata [7],100%
same,Activity,Mythimna separata [2],100%
same,Activity,Culex pipiens pallens [3],70%
O=C(NC(=O)c1cc(C(F)(F)F)nn1-c1ncccc1Cl)Nc1ccc(Cl)cc1C(=O)NC1CC1,Activity,Mythimna separata [1],30%
Cc1cc(Cl)cc(C(=O)NC2CCCCC2)c1NC(=S)NC(=O)c1cc(Br)nn1-c1ncccc1Cl,Activity,Mythimna separata [1],0%
same,Activity,Culex pipiens pallens [3],40%
Cc1cc(Cl)cc(C(=O)NC2CCCCC2)c1NC(=S)NC(=O)c1cc(C(F)(F)F)nn1-c1ncccc1Cl,Activity,Mythimna separata [1],40%
same,Activity,Plutella xylostella [9],30%
same,Activity,Plutella xylostella [12],0%
Cc1cc(Cl)cc(C(=O)NC2CCCCC2)c1NC(=O)NC(=O)c1cc(C(F)(F)F)nn1-c1ncccc1Cl,Activity,Mythimna separata [1],0%
Cc1cc(Br)cc(C(=O)NC(C)C)c1NC(=S)NC(=O)c1cc(Cl)nn1-c1ncccc1Cl,Activity,Mythimna separata [1],100%
same,Activity,Culex pipiens pallens [14],60%
same,Activity,Mythimna separata [7],40%
same,Activity,Mythimna separata [2],80%
same,Activity,Culex pipiens pallens [15],20%
same,Activity,Culex pipiens pallens [3],90%
Cc1cc(Br)cc(C(=O)NC2CC2)c1NC(=O)NC(=O)c1cc(C(F)(F)F)nn1-c1ncccc1Cl,Activity,Mythimna separata [1],100%
same,Activity,Mythimna separata [2],0%
CCNC(=O)c1cc(Cl)cc(C)c1NC(=S)NC(=O)c1cc(C(F)(F)F)nn1-c1ncccc1Cl,Activity,Plutella xylostella [8],29%
same,Activity,Mythimna separata [1],100%
same,Activity,Mythimna separata [4],100%
same,Activity,Plutella xylostella [9],100%
same,Activity,Mythimna separata [5],0%
same,Activity,Mythimna separata [6],100%
same,Activity,Plutella xylostella [10],86%
same,Activity,Mythimna separata [7],100%
same,Activity,Plutella xylostella [12],100%
same,Activity,Mythimna separata [2],100%
same,Activity,Plutella xylostella [13],100%
Cc1cccc(C(=O)NC2CC2)c1NC(=O)NC(=O)c1cc(C(F)(F)F)nn1-c1ncccc1Cl,Activity,Mythimna separata [1],100%
same,Activity,Mythimna separata [2],80%
Cc1cccc(C(=O)NCCC(C)C)c1NC(=S)NC(=O)c1cc(Cl)nn1-c1ncccc1Cl,Activity,Mythimna separata [1],60%
same,Activity,Culex pipiens pallens [3],10%
CNC(=O)c1cc(Cl)cc(C)c1NC(=O)NC(=O)c1cc(C(F)(F)F)nn1-c1ncccc1Cl,Activity,Mythimna separata [1],100%
same,Activity,Mythimna separata [2],20%
CNC(=O)c1cc(Cl)cc(C)c1NC(=S)NC(=O)c1cc(C(F)(F)F)nn1-c1ncccc1Cl,inhibition,[16],inactive
same,Activity,[17],Active
same,Activity,Plutella xylostella [8],43%
same,Activity,[18],112%
same,Activity,Mythimna separata [1],100%
same,Activity,Mythimna separata [4],100%
same,Activity,Plutella xylostella [9],100%
same,Activity,Mythimna separata [5],50%
same,Activity,Mythimna separata [6],100%
same,Activity,Plutella xylostella [10],71%
same,Activity,Mythimna separata [7],100%
same,Activity,Plutella xylostella [12],100%
same,Activity,Mythimna separata [2],100%
same,Activity,Plutella xylostella [13],100%
Cc1cc(Cl)cc(C(=O)NC2CC2)c1NC(=S)NC(=O)c1cc(C(F)(F)F)nn1-c1ncccc1Cl,Activity,Plutella xylostella [8],71%
same,Activity,Mythimna separata [1],100%
same,Activity,Mythimna separata [4],100%
same,Activity,Plutella xylostella [9],100%
same,Activity,Mythimna separata [5],30%
same,Activity,Mythimna separata [6],100%
same,Activity,Plutella xylostella [10],100%
same,Activity,Mythimna separata [7],100%
same,LC50,Plutella xylostella [11],0.25 ng/mL
same,Activity,Plutella xylostella [12],100%
same,Activity,Mythimna separata [2],100%
same,Activity,Plutella xylostella [13],100%
CCCCNC(=O)c1cc(Cl)cc(C)c1NC(=O)NC(=O)c1cc(C(F)(F)F)nn1-c1ncccc1Cl,Activity,Mythimna separata [1],40%
Cc1cc(Cl)cc(C(=O)NC(C)(C)C)c1NC(=S)NC(=O)c1cc(Br)nn1-c1ncccc1Cl,Activity,Mythimna separata [1],100%
same,Activity,Mythimna separata [4],100%
same,Activity,Mythimna separata [5],40%
same,Activity,Mythimna separata [6],100%
same,Activity,Culex pipiens pallens [14],90%
same,Activity,Mythimna separata [7],100%
same,Activity,Mythimna separata [2],100%
same,Activity,Culex pipiens pallens [15],30%
same,Activity,Culex pipiens pallens [3],100%
CNC(=O)c1cc(Cl)cc(C)c1NC(=S)NC(=O)c1cc(Br)nn1-c1ncccc1Cl,Activity,Mythimna separata [1],100%
same,Activity,Mythimna separata [4],100%
same,Activity,Mythimna separata [5],50%
same,Activity,Mythimna separata [6],100%
same,Activity,Culex pipiens pallens [14],20%
same,Activity,Mythimna separata [7],100%
same,Activity,Mythimna separata [2],100%
same,Activity,Culex pipiens pallens [3],60%
CCCNC(=O)c1cccc(C)c1NC(=O)NC(=O)c1cc(C(F)(F)F)nn1-c1ncccc1Cl,Activity,Mythimna separata [1],60%
CCCNC(=O)c1cc(Cl)ccc1NC(=O)NC(=O)c1cc(C(F)(F)F)nn1-c1ncccc1Cl,Activity,Mythimna separata [1],0%

# — ChEMBL document CHEMBL3046803, “Synthesis and insecticidal activities of novel anthranilic diamides containing acylthiourea and acylurea” (2012)
